Results taken from ChEMBL document CHEMBL4513216, “Probing the Open Global Health Chemical Diversity Library for Multistage-Active Starting Points for Next-Generation Antimalarials” (ACS Infect Dis, 2020).

Assay: Toxicity liver stage against HepG2, at 10uM
Format: cell-based
Design: test concentration 10 uM, cell line HepG2-A16-CD81EGFP
Details: human, HepG2-A16-CD81EGFP cells; read-out: INHIBITION
How it was run: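 Uninfected HepG2-A16-CD81EGFP cells, 3 × 10^3 per well, 1536-well, plated on prespotted compound at 10 μM final, parasite-free screening media added to match infected plates; puromycin 10 μM positive, DMSO 0.5% negative; run in parallel with 48 h PbLuc assay at 37 °C, 5% CO2; viability by CellTiter-Glo luminescence, normalized to controls.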

Row | SMILES | cytotoxicity at 10 µM
1 | O=c1[nH]c(NCCO)nc2c1C1(CCCC1)Cc1ccccc1-2 | 8.13%
2 | Cc1n[nH]c2c1C(c1ccc(Br)cc1)SCC(=O)N2 (centres undefined) | 6.5%
3 | COc1ccc(NC(=O)CCNc2ncccn2)cn1 | -48.4%
4 | Cc1cc(NCc2ccco2)nc2[nH]nc(N)c12 | -43.6%
5 | Cc1nn(-c2ncccn2)c2c1C(c1cnn(C)c1)SCC(=O)N2 (centres undefined) | -45%
6 | Cc1nn2c(-c3snnc3C)nnc2s1 | -4.19%
7 | O=C(NC1CCCc2c1[nH]c1ccc(F)cc21)c1n[nH]c2c1CCC2 (centres undefined) | 51.7%
8 | Cc1noc(CNC(=O)C2CSCCC(=O)N2)n1 (centres undefined) | 2.42%
9 | Cc1cnc2n(c1=O)CC(C(=O)Nc1ccon1)CS2 (centres undefined) | 0.595%
10 | CS(=O)(=O)N1C[C@H](C(=O)Nc2cnccn2)C[C@H]2OCC[C@H]21 | 10.7%
11 | CCS(=O)(=O)N1CCCC2(CCCN2C(=O)c2cn(C)cn2)C1 (centres undefined) | 8.16%
12 | CN1C(=O)CC[C@@H]2[C@H]1CCN2S(=O)(=O)Cc1ccccc1 | -5.73%
13 | CC(C)NC(=O)c1cc2c([nH]c1=O)CC(c1cccs1)CC2=O (centres undefined) | -3.01%
14 | CC(C)OCCCNC(=O)CN(c1ccc(F)c(F)c1)S(C)(=O)=O | 9.96%
15 | CC(C)Nc1nc(N2CCCC2)nc2c1CN(C(C)C)CC2 | 2.06%
16 | CCn1nnc(NCc2cc(Br)cc(Br)c2OC)n1 | 13.3%
17 | Cc1nn(C)c2c(NCCCn3cccn3)nc(C(C)C)nc12 | 6.67%
18 | Cc1nn(C)c(C)c1C(=O)NN1CCOCC1 | 7.83%
19 | COc1ccc(C(=O)Nc2c(C(=O)N(C)C)nn(C)c2C)cc1 | 6.03%
20 | Cc1cccc(C2(O)CCN(Cc3ccccc3N3CCCC3)CC2)c1 | 10.6%
21 | Oc1nc(N2CCCC2)nc2c1CCN(Cc1ccsc1)CC2 | -12%
22 | Cc1noc(C)c1-c1ccc(C2CCCN2C(=O)c2ccncn2)nc1 (centres undefined) | -4.45%

Row | SMILES | cytotoxicity at 10 µM
23 | Cc1nc(N)sc1C(=O)N1Cc2ccccc2OC2(CCOCC2)C1 | -24.6%
24 | COCc1cc(O)nc(C2CCCN(Cc3ccc(OC)cc3)C2)n1 (centres undefined) | -1.25%
25 | Cc1cc(C)cc(-c2ccc(CC3(C(=O)O)CCOCC3)cc2)c1 | 4.81%
26 | N#CCCN(Cc1ccccn1)C(=O)c1cccc(CN2CCCC2)c1 | 4.93%
27 | Cc1noc(C)c1CN(C)C(=O)c1nc(N2CCCC2)ncc1Cl | -41.6%
28 | CN(C)C(CNC(=O)CCNC(=O)OCC(F)(F)F)c1ccsc1 (centres undefined) | -45.2%
29 | COc1cc(Cl)ccc1CNC(=O)N(C)C(C)CS(C)(=O)=O (centres undefined) | -50.1%
30 | CCOc1ccc(Br)cc1S(=O)(=O)N(CC)Cc1ccc(N(C)C)cc1 | 14.1%
31 | Cc1nn(C)c(C)c1C1COCCN1C(=O)CC(C)(C)C (centres undefined) | -5.07%
32 | CNC(=O)c1sccc1S(=O)(=O)Nc1ccc(C)cc1 | 11.4%
33 | CCSCc1cccc(NCc2cccnc2)c1 | -1.32%
34 | CCC(=O)Nc1ncn(Cc2cccnc2)n1 | -11.3%
35 | CN(Cc1cccc(C(N)=O)c1)c1ncc(C#N)cc1Cl | 8.36%
36 | Cc1cnc(CN2CCC(N(C)Cc3nnc(C)n3C)C2)cn1 (centres undefined) | -10.7%
37 | O=C(C1SCCc2sccc21)N1CCCCC1 (centres undefined) | 9.78%
38 | C[C@H]1CN(C(=O)c2cccc(F)c2Cl)CCN1S(C)(=O)=O | -13.5%
39 | CC(C)C1CN(C(=O)c2ccccc2)CCS1 (centres undefined) | 1.62%
40 | CC(C)c1cccc(S(=O)(=O)NCCCN2CCC(O)CC2)c1 | 12.9%
41 | Cc1csc(N2CCN(Cc3cccnc3)CC2C)n1 (centres undefined) | 11.2%
42 | CCC(CNC1CCN(C(C)=O)CC1)Oc1cccc(C)c1 (centres undefined) | 6.42%
43 | CC(NCc1cnc(C2CCC2)s1)c1ccc(-n2cncn2)cc1 (centres undefined) | 1.44%
44 | CC(=O)NCCCNCc1c(C)nn(CC(C)C)c1N(C)C | 6.47%

Row | SMILES | cytotoxicity at 10 µM
45 | O=C(COc1ccccc1)N(Cc1ccncc1)C1CC1 | -46.1%
46 | CCOc1cccc(CNC(=O)CN2CCC3(CCOC3)C2)c1 (centres undefined) | -42.1%
47 | CCOCCN1CCCC1CS(N)(=O)=O (centres undefined) | 14.3%
48 | CC(O)(CNC(=O)c1cccnc1-n1cccn1)c1ccsc1 (centres undefined) | 2.38%
49 | O=C(CCN1CCc2[nH]nc(C(F)(F)F)c2C1)Nc1ccccc1 | -1.2%
50 | CCOCC(=O)Nc1ncn(Cc2cccc(Br)c2)n1 | -5.53%
51 | COCCN1CC[C@]2(CN(C(=O)c3ccc[nH]3)C[C@H]2C)C1=O | 2.53%
52 | O=C(NCCN1CCCC1)c1cc2c(s1)CCN2c1ncccn1 | -108%
53 | Cc1csc(NC(=O)[C@@H]2C[C@H]3[C@H](CCN3S(C)(=O)=O)O2)n1 | 1.64%
54 | O=C(CC(F)(F)F)N1C[C@H]2CCN[C@H]2C1 | 2.95%
55 | CN(C)C(=O)[C@H]1CCS(=O)(=O)[C@@H]2CN(c3ncccn3)C[C@H]12 | -103%
56 | COCc1cnc2n1CCN(C(=O)c1cc3ccccc3o1)C2C (centres undefined) | -105%
57 | CN(C)CC(=O)N1CCC2(CC1)COCCN(Cc1ccncc1)C2 | -80.8%
58 | Cc1[nH]c2ccccc2c1-c1ccnc(NCCN2CCOCC2)n1 | 7.12%
59 | CCc1ccccc1OC1CN(C(=O)c2ccnc(OC)c2)C1 | 32.8%
60 | Cc1n[nH]c(C)c1Sc1ccccc1NC(=O)N1CCN(C)CC1 | -12.9%
61 | Cc1ncc(CC(=O)N2CCCCC2CCN2CCCC2)c(=O)[nH]1 (centres undefined) | -9.2%
62 | CC(C)(C)c1cn(C2CCN(C(=O)c3cnccn3)CC2)nn1 | 14%
63 | N[C@H]1CN(C(=O)c2ccc(Cl)cc2O)C[C@@H]1C1CC1 | -44.7%
64 | Cn1ncc2c1NC(=O)CC2c1cc2c(cc1Cl)OCO2 (centres undefined) | 55.6%
65 | COc1nc2c(cc1C(=O)N1CC[C@H](CO)[C@@H](O)C1)CCC2 | -42.4%
66 | Cc1nc(CN2CCCC(CCc3cccc(C(F)(F)F)c3)C2)co1 (centres undefined) | -0.0825%

Row | SMILES | cytotoxicity at 10 µM
67 | Cc1cc(-n2cccn2)ccc1CN1CCOCC(CN(C)C)C1 (centres undefined) | -38.2%
68 | Cc1cnc(NCc2cnn(C)c2)nc1-c1cnn(C)c1 | 52.1%
69 | Cn1ncc2c(NC3CCSC3)nc(-c3ccncc3)nc21 (centres undefined) | 21.6%
70 | CCn1cc(CN2CCC(NS(C)(=O)=O)CC2)cc1C#N | -4.18%
71 | OCCC1CN(c2ncnc3[nH]cnc23)CCN1Cc1ccccc1 (centres undefined) | 11.9%
72 | N#Cc1cnc(N2Cc3cnn(Cc4ccc(F)cc4)c3C2)nc1N | 4.84%
73 | O=C1N(CCO)CCCC12CCN(Cc1nnc(C3CC3)o1)C2 (centres undefined) | 5.27%
74 | CCc1nnc(CNC2CCN(c3ncnc4c(C)csc34)CC2)s1 | 10.5%
75 | Cc1ncc2c(c1CNC(=O)C1(c3ccc(F)cc3)CC1)CCNC2 | -46.6%
76 | CCc1ccc(CN2CCN(c3ccc(C#N)cc3)C(=O)C2)nc1 | -1.32%
77 | Cc1nc(-n2cnnc2)ccc1-c1cccc2c1CCNC2 | 12.2%
78 | O=C(c1ccc(=O)[nH]c1)N1CCc2c(nc(-c3cccnc3)[nH]c2=O)C1 | 9.84%
79 | CC(C)c1cc(N2CCC(NS(C)(=O)=O)CC2)n2nccc2n1 | 0.324%
80 | Cc1nn2c(N3CCC(C(N)=O)CC3)cc(-c3ccccc3)nc2c1C | -2.83%
81 | CCOC(=O)C1(CCOC)CCCN(Cc2nccn2CC)C1 (centres undefined) | 10.8%
82 | CNC(=O)c1cn2cc(-c3ccccc3Cl)n(CC=C(C)C)c(=O)c2n1 | -7.05%
83 | CCN(CCn1cccn1)Cc1nc(-c2ccc(F)cc2)oc1C | 1.07%
84 | CC(C)NC(=O)c1nc(Cn2c(C(F)F)nc3ccccc32)no1 | 9.34%
85 | CC(=O)Nc1ncc(S(=O)(=O)N2CCC(C)CC2)s1 | 14.8%
86 | CCC[C@H]1CN(Cc2cc(C#N)n(C)c2C)C[C@@H]1NS(=O)(=O)CC | -153%
87 | Cc1ccc(C)c(NC(=O)c2coc(C)n2)c1 | -5.97%
88 | COc1ccccc1OCCCN(C)c1cc(C)nc(N)n1 | 1.39%

Row | SMILES | cytotoxicity at 10 µM
89 | CCCC(C)CN1CCC(n2cc(C3CCCC3)nn2)CC1 (centres undefined) | 14.2%
90 | N#Cc1cccc(C(=O)N2CCN(c3ncccn3)CC2)c1 | -0.0581%
91 | O=C(CCCn1cncn1)NC1CCc2nccn2C1 (centres undefined) | 2.03%
92 | CC(C)CCc1nc(CNCC2CCCN2c2cccnn2)cs1 (centres undefined) | -10.7%
93 | Cc1cc(S(=O)(=O)N2CCc3ccc(F)cc32)cc(C(=O)O)c1C | 3.2%
94 | CCn1cnnc1CNC(=O)N1CCC(C(=O)NC)CC1 | 2.65%
95 | CN(Cc1cccs1)C(=O)CS(=O)(=O)Cc1ccc(Cl)c(Cl)c1 | 0.866%
96 | O[C@@]1(c2ccccn2)CC[C@H]2CN(Cc3cccc(Cl)c3Cl)C[C@H]21 | 0.256%
97 | Cc1ccc([C@]2(O)CC[C@H]3CN(Cc4cccc(Cl)c4Cl)C[C@H]32)nc1 | 9.42%
98 | Cc1ccc(N2C[C@H]3CCC[C@@H](CN4CCOCC4)[C@H]3C2)nn1 | 10.7%
99 | O=C(NCCc1cccs1)[C@]12COC[C@H]1CN(C1CCOCC1)C2 | -116%
100 | Clc1ccc(COCC2CCN(Cc3ccccn3)CC2)cc1 | 4.94%
101 | O=C(NC1CC1)N1CCc2ccc(=O)n(CCN3CCCC3)c2CC1 | -0.603%
102 | Cc1nnc(N2CC[C@H]3C[C@@H](C(=O)NC4CCCC4)O[C@H]3C2)s1 | 6.69%
103 | O=C(NC1CC(F)(F)C1)[C@]12COC[C@H]1CN(Cc1ccccc1)C2 | -108%
104 | c1cncc(COCc2n[nH]c3c2CN(Cc2ccco2)C3)c1 | 9.01%
105 | CCC1=N[C@@]2(CC[C@@H]3CN(Cc4ccc(F)cc4)C[C@@H]32)C(=O)N1C | -106%
106 | Cc1ccc(CN2CC[C@H]3OCC[C@@H](C(=O)N4CCCCO4)[C@@H]3C2)o1 | 3.54%
107 | CC(C)n1nc(CN2CCOCC2)c2c1CN(C(=O)c1ccno1)C2 | 2.62%
108 | CC(=O)N1CCCC1c1nnn2cc(-c3ccncc3)ccc12 (centres undefined) | 7.28%
109 | c1ccc(CN2CCCC3(CCN(CC4CCCO4)CC3)C2)nc1 (centres undefined) | -115%
